Assay results: paper PMC9064169 (ACS chemical biology, 2021)
Where a chain is given by its changes, count along the chain named. Entries after “also recorded” stand apart in the source; their conditions may differ. Where two headings read alike, the source gives them in different places.

Columns and labels:
[1] = cited from earlier work
zebrafish = conditions: cited from earlier work
[2] = molecular target: T1, Arg563Ala His516Ala double mutant Nurr1 LBD (Homo sapiens, UniProt P43354, H516A/R563A); assay: MST binding to Arg563Ala/His516Ala double mutant Nurr1 LBD
T1 sequence (P43354 360-595 H516A/R563A limits assumed): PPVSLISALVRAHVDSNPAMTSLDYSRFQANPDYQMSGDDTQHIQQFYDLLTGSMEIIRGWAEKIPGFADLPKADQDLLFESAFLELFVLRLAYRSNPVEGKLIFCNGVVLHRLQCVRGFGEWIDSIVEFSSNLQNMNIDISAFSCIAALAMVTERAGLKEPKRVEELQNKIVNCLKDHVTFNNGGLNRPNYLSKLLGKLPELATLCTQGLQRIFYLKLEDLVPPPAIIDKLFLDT

MN9D cells = assay: Cytotoxicity / viability in MN9D cells; format: cell-based; conditions: 24 h treatment
[3] = molecular target: T2, Arg563Ala mutant Nurr1 LBD (Homo sapiens, UniProt P43354, R563A); assay: MST binding to Arg563Ala mutant Nurr1 LBD
T2 sequence (P43354 360-595 R563A limits assumed): T1 sequence (P43354 360-595 H516A/R563A limits assumed) with A157H

[4] = molecular target: His516Ala mutant Nurr1 LBD (Homo sapiens, UniProt P43354, H516A); assay: MST binding to His516Ala mutant Nurr1 LBD
Sequence of His516Ala mutant Nurr1 LBD (P43354 360-595 H516A limits assumed): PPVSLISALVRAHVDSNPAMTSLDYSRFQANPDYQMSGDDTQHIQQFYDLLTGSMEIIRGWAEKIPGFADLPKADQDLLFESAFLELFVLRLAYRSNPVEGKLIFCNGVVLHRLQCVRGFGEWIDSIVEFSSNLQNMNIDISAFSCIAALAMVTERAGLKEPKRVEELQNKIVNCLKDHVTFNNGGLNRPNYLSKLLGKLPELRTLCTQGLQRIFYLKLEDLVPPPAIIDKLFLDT

[5] = molecular target: endogenous full-length Nurr1 (Mus musculus, UniProt Q06219); assay: qPCR of Nurr1 target gene transcripts; format: cell-based; conditions: 24 h
Sequence of endogenous full-length Nurr1 (Q06219 whole entry): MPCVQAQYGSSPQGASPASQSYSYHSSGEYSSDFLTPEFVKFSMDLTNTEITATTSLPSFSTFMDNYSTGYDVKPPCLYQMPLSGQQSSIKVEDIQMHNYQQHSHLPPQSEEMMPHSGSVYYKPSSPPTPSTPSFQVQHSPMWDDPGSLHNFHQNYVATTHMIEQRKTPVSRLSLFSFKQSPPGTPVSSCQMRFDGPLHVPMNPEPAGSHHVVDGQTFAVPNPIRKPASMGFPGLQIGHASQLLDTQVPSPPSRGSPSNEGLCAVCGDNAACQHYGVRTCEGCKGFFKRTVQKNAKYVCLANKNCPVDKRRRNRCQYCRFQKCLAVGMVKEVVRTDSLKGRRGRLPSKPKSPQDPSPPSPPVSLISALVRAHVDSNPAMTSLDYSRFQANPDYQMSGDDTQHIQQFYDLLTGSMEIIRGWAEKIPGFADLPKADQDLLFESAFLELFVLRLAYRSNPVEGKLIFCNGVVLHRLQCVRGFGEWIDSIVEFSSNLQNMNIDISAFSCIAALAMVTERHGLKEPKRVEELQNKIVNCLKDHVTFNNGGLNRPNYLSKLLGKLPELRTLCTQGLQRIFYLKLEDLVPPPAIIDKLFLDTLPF
Method in brief: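 Mouse MN9D cells treated with test compound at 10 μM, or over a concentration series, for 24 h. Vehicle was DMSO. mRNA was isolated and Th and Vmat2 transcripts were measured by qPCR. Values were normalized to housekeeping gene Hprt and expressed as fold-change over DMSO-treated cells. Values are from three or more independent measurements ± SD.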

[6] = molecular target: Nurr1 ligand binding domain (LBD) (Homo sapiens, UniProt P43354); assay: Microscale thermophoresis
Sequence of Nurr1 ligand binding domain (LBD) (P43354 360-595 limits assumed): as the sequence (P43354 360-595 H516A limits assumed) above, with A157H counted along it
Method in brief: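 KD for the Nurr1 LBD measured by microscale thermophoresis, with 0.1% of the surfactant Pluronic F127 present. To exclude non-specific binding by aggregates, the assay was repeated at increasing Pluronic F127 concentrations. Values are from three or more independent measurements ± SD.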

LBD of RXRα = molecular target: T3, LBD of RXRα (Homo sapiens, UniProt P19793); assay: Binding to the LBD of RXRα
T3 sequence (P19793 227-458 limits assumed): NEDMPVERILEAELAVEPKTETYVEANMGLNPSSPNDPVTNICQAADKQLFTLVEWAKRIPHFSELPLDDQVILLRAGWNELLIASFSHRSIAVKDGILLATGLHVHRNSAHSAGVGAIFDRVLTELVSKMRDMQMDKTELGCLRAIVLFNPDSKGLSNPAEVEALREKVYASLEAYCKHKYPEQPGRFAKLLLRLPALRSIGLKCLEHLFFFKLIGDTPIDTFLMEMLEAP

[7] = molecular target: full-length Nurr1 (NBRE response element) (Homo sapiens, UniProt P43354); assay: Luciferase reporter assay, full-length receptor on NBRE response element; format: cell-based
Sequence of full-length Nurr1 (NBRE response element) (P43354 whole entry, species assumed): as the sequence (Q06219 whole entry) above, with S131T, S134G, D354E counted along it

[8] = Chemical stability in solution; format: physicochemical; conditions: observed during data acquisition; see references 26-28
[9] = MN9D cells, 10 μM, normalized to Hprt

Oc1cc2cc[nH]c2cc1O [DHI, 5,6-dihydroxyindole]
Chemical stability in solution [1]: readily auto-oxidizes and polymerizes
Expression of th and vmat2 in zebrafish (zebrafish): stimulates the expression of th and vmat2

Brc1ccc2[nH]ccc2c1 [5-bromoindole]
Binding to Arg563Ala/His516Ala double mutant relative to wildtype [2]: eliminated
Cytotoxicity in MN9D cells (MN9D cells): somewhat toxic to cells under certain conditions (≥10 μM, 24 h)
Binding to Arg563Ala mutant relative to wildtype [3]: eliminated
Binding affinity for His516Ala mutant relative to wildtype [4]: statistically unchanged
Th expression, fold-change relative to vehicle (DMSO) [5, 9]: 2.2 fold
Vmat2 expression, fold-change relative to vehicle (DMSO) [5, 9]: 2.5 fold

CCN(CC)Cc1cc(Nc2ccnc3cc(Cl)ccc23)ccc1O [amodiaquine, reference compound]
Kd [6]: 8 ± 1.5 µM

Clc1ccc2[nH]ccc2c1 [5-chloroindole]
Saturable binding to the LBD of RXRα (LBD of RXRα): does not exhibit saturable binding
Effect of increasing surfactant concentration on affinity for the Nurr1 LBD ([6]; MST binding assay): only has a minor effect
Affinity for the Nurr1 LBD compared with reference ligands ([6]; in vitro and in luciferase reporter assays): comparable to DHI and amodiaquine
Activity of Nurr1 in luciferase reporter assay (full-length receptor, NBRE) [7]: stimulates the activity of Nurr1
Improvement of affinity relative to wildtype, double mutant [2]: ~ 2 fold
Cytotoxicity in MN9D cells (MN9D cells): non-cytotoxic; also recorded: not cytotoxic
Improvement of affinity relative to wildtype, Arg563Ala mutant [3]: ~ 2 fold
Improvement of affinity relative to wildtype, His516Ala mutant [4]: ~ 2 fold
Chemical stability in solution [8]: stable
Vmat2 expression, fold-change relative to vehicle (DMSO) [5, 9]: 2.4 fold
Potency in MN9D cells compared with reference ligands ([5]; Th and Vmat2 expression): superior to that of DHI and amodiaquine

Nc1ccc2cc[nH]c2c1 [6-aminoindole]
Cytotoxicity in MN9D cells (MN9D cells): significant cytotoxicity
Chemical stability in solution [8]: autooxidation and polymerization in solution

Oc1ccc2cc[nH]c2c1 [6-hydroxyindole]
Cytotoxicity in MN9D cells (MN9D cells): significant cytotoxicity
Chemical stability in solution [8]: autooxidation and polymerization in solution
